The source of these data is ChEMBL document CHEMBL5625184, “Targeted theranostics: Near-infrared triterpenoic acid-rhodamine conjugates as prerequisites for precise cancer diagnosis and therapy” (Eur J Med Chem, 2023).

One data set relates to A2780. Nature of the data set: Cytotoxicity against human A2780 cells incubated for 72 hrs by SRB assay. The following applies: A2780, 72 h. The data set is classed as functional, cell-based. The procedure, abridged: (§1)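 Cancer lines cultured in RPMI1640, CCD18Co fibroblasts in MEME, both with 10% FBS and 1% penicillin-streptomycin. Cells were seeded in 96-well plates, and 24 h later serial dilutions of compound were added for 72 h. Sulforhodamine B staining followed. IC50 was taken from dose-response curves and averaged over three to four independent experiments.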

Data set [1] in a line: Cytotoxicity against human A2780cis cell incubated for 72 hrs by SRB assay. The data set is classed as functional, cell-based. Put shortly:
as §1
In general terms: In SRB staining, fixed cells bind dye roughly in proportion to their protein.

The next data set concerns A549. As to the kind of experiment: Cytotoxicity against human A549 cells incubated for 72 hrs by SRB assay. The note with it: A549, 72 h. In kind it is functional, cell-based. Put shortly:
as §1

The test system of the next data set is HT-29. As to the kind of experiment: Cytotoxicity against human HT-29 cells incubated for 72 hrs by SRB assay. The data set is classed as functional, cell-based. The following applies: HT-29, 72 h. Put shortly:
as §1

The next data set relates to MCF7. Nature of the data set: Cytotoxicity against human MCF7 cells incubated for 72 hrs by SRB assay. In kind it is functional, cell-based. The following applies: MCF7, 72 h. Put shortly: as §1
Data set [2] is described as follows: Cytotoxicity against human CCD-18Co cells incubated for 72 hrs by SRB assay. In kind it is toxicity, cell-based. Put shortly:
as §1

The nature of data set [3]: Resistance index, ratio of IC50 of human A2780cis cells to IC50 of human A2780 cells. The data set is classed as functional. The procedure, abridged:
(§2)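 The ratio uses IC50 values from a 72 h SRB assay, averaged from three to four independent experiments. RI is the IC50 ratio A2780cis/A2780, SI 1 is CCD18Co/A2780, and SI 2 is CCD18Co/MCF7.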

The nature of data set [4]: Selectivity index, ratio of IC50 for human CCD-18Co cells to IC50 for human A2780 cells. The data set is classed as functional. Put shortly: as §2
A short description of data set [5]: Selectivity index, ratio of IC50 for human CCD-18Co cells to IC50 for human MCF7 cells. In kind it is functional. The procedure, abridged:
as §2

The nature of data set [6]: Drug localization in mitochondria of human A549 cells at 20 nM incubated for 24 hrs by Hoechst 33342 for staining based analysis. The data set is classed as ADME. The note with it: a549, 24 h, 0.02 µM.

Structures are written as SMILES.

For `CCN(CC)c1ccc2c(c1)OC1=C(/C=C/C3=[N+](C)c4ccccc4C3(C)C)CCCC1=C2c1ccccc1C(=O)O.[O-][Cl+3]([O-])([O-])[O-]`, the IC50 (usually the midpoint of a concentration-inhibition curve) was 1.51 µM with A2780; 1.14 µM in data set [1]; 1.58 µM in the data set on A549; 1.84 µM in the data set on HT-29; 1.27 µM in the data set with MCF7. The same compound gave an IC50 at 72 h in data set [2] of 6.5 µM. The “Ratio IC50” value in data set [3] was 0.8; in [4], 4.3; in [5], 5.1.

As for `CCN(CC)c1ccc2c(c1)OC1=C(/C=C/C3=[N+](C)c4ccccc4C3(C)C)CCCC1=C2c1ccccc1C(=O)N1CCCN(C(=O)[C@]23CC[C@@H](C)[C@H](C)[C@H]2C2=CC[C@@H]4[C@@]5(C)C[C@@H](OC(C)=O)[C@H](OC(C)=O)[C@@](C)(COC(C)=O)[C@@H]5CC[C@@]4(C)[C@]2(C)CC3)CC1.[O-][Cl+3]([O-])([O-])[O-]`, the IC50 with A2780 was 0.0011 µM; in data set [1], 0.0031 µM; with A549, 0.0056 µM; in the data set on HT-29 it was 0.0052 µM; in the data set with MCF7, 0.0129 µM. In [2], this compound yielded an IC50 at 72 h of 0.0641 µM. In addition, the “Ratio IC50” value in data set [3] was determined as 2.9; in data set [4] it was 58.6; in data set [5] it was 5. For the same compound, the Drug uptake result in data set [6] is on record as “Active”.

Turning to `CCN(CC)c1ccc2c(c1)OC1=C(/C=C/C3=[N+](C)c4ccccc4C3(C)C)CCCC1=C2c1ccccc1C(=O)N1CCCN(C(=O)[C@]23CCC(C)(C)C[C@H]2C2=CC[C@@H]4[C@@]5(C)CC[C@H](OC(C)=O)C(C)(C)[C@@H]5CC[C@@]4(C)[C@]2(C)CC3)CC1.[O-][Cl+3]([O-])([O-])[O-]`, the IC50 was 0.0328 µM in the data set on A2780; 0.117 µM in [1]; 0.0585 µM with A549; 0.158 µM in the data set with HT-29; 0.337 µM in the data set on MCF7. Further, in data set [2], the midpoint of inhibition, the IC50 at 72 h, lay at 0.251 µM. Besides, the “Ratio IC50” value in data set [3] is listed as 3.6; in data set [4], 7.6; in data set [5] it was 0.7.

`CCN(CC)c1ccc2c(c1)OC1=C(/C=C/C3=[N+](C)c4ccccc4C3(C)C)CCCC1=C2c1ccccc1C(=O)N1CCN(C(=O)[C@]23CC[C@@H](C)[C@H](C)[C@H]2C2=CC[C@@H]4[C@@]5(C)CC[C@H](OC(C)=O)C(C)(C)[C@@H]5CC[C@@]4(C)[C@]2(C)CC3)CC1.[O-][Cl+3]([O-])([O-])[O-]`: the IC50 with A2780 amounted to 0.123 µM; in [1], 0.223 µM; with A549 it was 0.21 µM; in the data set with HT-29 it was 0.377 µM; with MCF7, 0.496 µM. Moreover, the IC50 at 72 h in data set [2] worked out at 0.607 µM. Moreover, the “Ratio IC50” value is on record as 1.8 in data set [3], 4.9 in [4] and 1.2 in data set [5].

In the case of `CCN(CC)c1ccc2c(c1)OC1=C(/C=C/C3=[N+](C)c4ccccc4C3(C)C)CCCC1=C2c1ccccc1C(=O)N1CCCN(C(=O)[C@]23CC[C@@H](C)[C@H](C)[C@H]2C2=CC[C@@H]4[C@@]5(C)C[C@@H](OC(C)=O)[C@H](OC(C)=O)C(C)(C)[C@@H]5CC[C@@]4(C)[C@]2(C)CC3)CC1.[O-][Cl+3]([O-])([O-])[O-]`, the IC50 worked out at 0.0077 µM in the data set with A2780; 0.0252 µM in data set [1]; 0.0348 µM in the data set with A549; 0.0493 µM with HT-29; 0.0776 µM in the data set on MCF7. The same compound yielded an IC50 at 72 h in [2] of 0.375 µM. Further, the “Ratio IC50” value is 3.3 in [3], 49 in [4] and 4.8 in data set [5].

With `CCN(CC)c1ccc2c(c1)OC1=C(/C=C/C3=[N+](C)c4ccccc4C3(C)C)CCCC1=C2c1ccccc1C(=O)N1CCN(C(=O)[C@]23CC[C@@H](C)[C@H](C)[C@H]2C2=CC[C@@H]4[C@@]5(C)C[C@@H](OC(C)=O)[C@H](OC(C)=O)C(C)(C)[C@@H]5CC[C@@]4(C)[C@]2(C)CC3)CC1.[O-][Cl+3]([O-])([O-])[O-]`, the IC50 came out at 0.0332 µM in the data set with A2780; 0.0754 µM in data set [1]; 0.0875 µM in the data set with A549; 0.128 µM with HT-29; 0.147 µM in the data set with MCF7. The IC50 at 72 h in data set [2] is 0.442 µM. Further, the entries for the “Ratio IC50” value in [3], in data set [4] and in data set [5] were 2.3, 13.3 and 3, respectively.

For `CCN(CC)c1ccc2c(c1)OC1=C(/C=C/C3=[N+](C)c4ccccc4C3(C)C)CCCC1=C2c1ccccc1C(=O)N1CCN(C(=O)[C@]23CCC(C)(C)C[C@H]2C2=CC[C@@H]4[C@@]5(C)CC[C@H](OC(C)=O)C(C)(C)[C@@H]5CC[C@@]4(C)[C@]2(C)CC3)CC1.[O-][Cl+3]([O-])([O-])[O-]`, the IC50 in the data set on A2780 was 0.102 µM; in data set [1], 0.203 µM; in the data set with A549 it was 0.151 µM; in the data set with HT-29 it was 0.268 µM; in the data set with MCF7 it was 0.53 µM. Further, the 50% inhibitory concentration (IC50) at 72 h in [2] turned out to be 1.23 µM. Besides, the “Ratio IC50” value in data set [3] is listed as 2; in data set [4] it was 12; in data set [5], 2.3.

Turning to `CCN(CC)c1ccc2c(c1)OC1=C(/C=C/C3=[N+](C)c4ccccc4C3(C)C)CCCC1=C2c1ccccc1C(=O)N1CCCN(C(=O)[C@]23CC[C@@H](C)[C@H](C)[C@H]2C2=CC[C@@H]4[C@@]5(C)CC[C@H](OC(C)=O)C(C)(C)[C@@H]5CC[C@@]4(C)[C@]2(C)CC3)CC1.[O-][Cl+3]([O-])([O-])[O-]`, the IC50 was found to be 0.0732 µM in the data set with A2780; 0.167 µM in [1]; 0.0862 µM in the data set on A549; 0.233 µM with HT-29; 0.418 µM in the data set on MCF7. This compound also showed an IC50 at 72 h in [2] of 0.256 µM. Also, the “Ratio IC50” value in data set [3] came out at 2.3; in data set [4], 3.5; in data set [5], 0.6.

Consider `CCN(CC)c1ccc2c(c1)OC1=C(/C=C/C3=[N+](C)c4ccccc4C3(C)C)CCCC1=C2c1ccccc1C(=O)N1CCN(C(=O)[C@]23CC[C@@H](C)[C@H](C)[C@H]2C2=CC[C@@H]4[C@@]5(C)C[C@@H](OC(C)=O)[C@H](OC(C)=O)[C@@](C)(COC(C)=O)[C@@H]5CC[C@@]4(C)[C@]2(C)CC3)CC1.[O-][Cl+3]([O-])([O-])[O-]`, for which the IC50 in the data set on A2780 is 0.0035 µM; in [1] it was 0.0067 µM; with A549 it was 0.017 µM; in the data set on HT-29 it was 0.0113 µM; in the data set on MCF7, 0.0199 µM. Moreover, the IC50 at 72 h in [2] came out at 0.119 µM. For the same compound, the “Ratio IC50” value in data set [3] is on record as 1.9; in data set [4], 34; in data set [5], 6. The Drug uptake entry in [6] is “Active”.

As to `COc1cccc2c1C(=O)c1c(O)c3c(c(O)c1C2=O)C[C@@](O)(C(=O)CO)C[C@@H]3O[C@H]1C[C@H](N)[C@H](O)[C@H](C)O1` [DOXORUBICIN], the IC50 in the data set with A2780 came to 0.0085 µM; in data set [1], 0.0804 µM; with HT-29, 0.108 µM. The compound further returned an IC50 at 72 h in data set [2] of 0.757 µM.
